# The list is not random: actives were taken first. Their share in the collection is about 2%.
# RAD52 inh = inhibitors of human RAD52 DNA annealing; recombinant RAD52 DNA annealing, FRET fluorescence; inhibition, % at 18.7 µM; 360,000 compounds, 0.46% hits;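 active means every replicate showing at least 50% inhibition; inconclusive means mean inhibition at least 50% but not in every replicate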
# Target sequence (P43351 whole entry, looked up): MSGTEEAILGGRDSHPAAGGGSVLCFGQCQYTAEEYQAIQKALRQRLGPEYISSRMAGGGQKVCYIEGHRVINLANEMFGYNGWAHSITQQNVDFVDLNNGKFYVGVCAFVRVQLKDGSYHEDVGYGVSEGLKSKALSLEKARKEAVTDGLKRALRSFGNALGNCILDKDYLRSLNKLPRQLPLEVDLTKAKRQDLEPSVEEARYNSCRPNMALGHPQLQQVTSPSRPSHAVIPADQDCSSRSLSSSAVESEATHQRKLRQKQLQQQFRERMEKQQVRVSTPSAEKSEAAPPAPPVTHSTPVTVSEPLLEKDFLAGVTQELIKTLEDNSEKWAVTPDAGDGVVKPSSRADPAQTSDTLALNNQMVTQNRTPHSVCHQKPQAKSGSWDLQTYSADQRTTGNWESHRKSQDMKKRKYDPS
# XiGFP reactiv = reactivates the inactive X chromosome in mouse fibroblasts; 360,000 compounds, 0.055% hits; AID 743238; activation, % at 7.58 µM; XiGFP mouse fibroblasts, % GFP-positive cells imaging, 3 d; cells co-treated with 5-aza-dC sensitizer; scaled so ellipticine positive control = 100%;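 active means mean normalized replicate activation at least 10% and every replicate at or above 10%; inconclusive means only one of the two criteria met; inactive means mean below 10% and not all replicates reach 10%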;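 further: 0% = median of on-plate neutral control wells and 100% = ellipticine 6 µM median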
#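 Material: XiGFP fibroblasts, SV40-immortalized. Buffer or medium: DMEM plus 5-aza-dC sensitizer. Compound: single concentration per compound, delivered by pin transfer. Times: 3 days compound exposure. Controls: ellipticine 6 µM.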
# RAD54 inh = inhibitors of human RAD54 branch migration; 360,000 compounds, 0.14% hits; inhibition, % at 10.4 µM; RAD54 Holliday junction branch migration, FAM/BHQ fluorescence;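 active means mean normalized replicate activity at least 40 and at least half of replicates scoring 40 or more; inconclusive means only one of the two criteria met; inactive means mean below 40 and under half of replicates reaching 40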;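 further: 0% = median of neutral control wells and 100% = median of positive control wells; inhibitors cause a drop in the FAM fluorescence signal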
# rRNA inh HTS = inhibitors of bacterial rRNA selective over humanized ribosomes | E. coli WT GFP vs humanized-ribosome RFP mutants, fluorescence, 24 h; active compounds read low; DMSO median 0, no signal -100 | GFP signal change (wild-type ribosome), % (no concentration beside the values) | AID 720706 | 350,000 compounds, 1.6% hits;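 active means significant combined selectivity score with lowered wild-type GFP, culture density cut under 30%, mutant RFP and density less affected; inactive means any of these conditions unmet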
# E-sel inducer = induces E-selectin expression in human endothelial cells; activation, % at 7.58 µM; P16581; 260,000 compounds, 0.37% hits; HUVEC E-selectin immunofluorescence imaging; normalized: neutral wells 0, TNF-alpha wells 100; AID 686992;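 active means mean E-selectin-positive cell signal at least 10% of the positive control, reached in at least 60% of replicates, without over 20% cell loss; inconclusive means no rule given, readout overlaps actives, possibly toxicity-flagged; inactive means the rest, including those meeting only one limit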
#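 assay system = HUVEC, human umbilical vein endothelial cells | input = 3,000 HUVEC seeded per well | medium = EGM-2 growth medium on 0.1% gelatin-coated wells | dosing = one compound dose added by pin transfer | signal = immunofluorescence imaging | read-out basis = % PE-positive cells | control set = TNF-alpha, DMSO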
# PglD DTNB = blocks C. jejuni PglD acetyltransferase activity; purified PglD enzyme, DTNB colorimetric CoA detection; inhibition, % at 12.5 µM; 360,000 compounds, 0.098% hits; in the data active means inhibition above about 16%, passing the limit was not always enough; inconclusive means no clear call, values can overlap the other calls
# AID977621 = wild-type E. coli growth inhibition versus H69 humanized strain – H69 mutant RFP, wild-type GFP, cherry-pick, dose response | activity change, negative = inhibition at 50 µM | 1,900 tested, under 10 active | shares compounds with rRNA inh HTS | fluorescence, 24 h;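 active means Wild-type ribosome reporter drop at least double the humanized mutant ribosome reporter drop, growth loss under a set limit; inconclusive means no clear call, values can overlap the other calls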;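 further: wild-type GFP and H69 mutant RFP strains grown together 50/50 in each well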
# AID977628 = E. coli growth inhibition, wild-type GFP versus h24 humanized RFP strain, dose response, h24 mutant RFP vs wild-type GFP, cherry-pick | shares compounds with rRNA inh HTS | E. coli WT GFP strain growth, fluorescence, 24 h | activity change, negative = inhibition at 50 µM | 1,900 tested, under 10 active | AID 977628;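 active means compound lowering the normal-ribosome reporter at least twice as much as the humanized-ribosome reporter, growth loss under a set limit; inconclusive means no clear call, values can overlap the other calls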;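 further: wild-type GFP and h24 humanized RFP strains co-cultured 1 to 1 per well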
# The depositor's hits bear a star; ? = inconclusive; / = not tested or not shown; ! = a repeat was not active.
SMILES,RAD52 inh,XiGFP reactiv,RAD54 inh,rRNA inh HTS,E-sel inducer,PglD DTNB,AID977621,AID977628
Cc1[nH]nc2c1C(c1ccc(F)cc1)N(Cc1ccccc1)C2=O (stereo unspecified),7,0,/,-21*,0,/,/,?
O=C(Cn1cc(COc2c(F)c(F)cc(F)c2F)nn1)c1ccc(O)cc1,-19,0,-8,-18*,-1,-4,?,/
Cc1ccc(S(=O)(=O)N2CC[C@@H]3[C@H]2c2cc(Br)ccc2N[C@@H]3CO)cc1,-56,0,5,-11,0,-2,/,/
c1cnc2c(c1)ncc1cscc12,-12,1,/,8,0,/,/,/
COc1ccccc1CNc1ncccn1,5,0,6,5,/,0,/,/
CC(=O)Nc1nc(C)c(-c2csc(Nc3ccccn3)n2)s1,4,0,/,-20*!,3,/,0.27,/
O=C(Nc1cccc(S(=O)(=O)c2cccc(NC(=O)C3CC3)c2)c1)C1CC1,-11,/,-3,-23*,/,1,?,-9.1
CCS(=O)(=O)N1CCN(c2ccnc3cc(Cl)ccc23)CC1,5,0,-4,-21*,6,2,-4.3,/
Cc1ccc(C(C(=O)NC2CCCCC2)N(C(=O)c2csnn2)C2CC2)cc1 (stereo unspecified),-10,0,-4,-7,1,-12,/,/
COc1ccc(NC(C)C(=O)N/N=C/c2ccc([N+](=O)[O-])s2)cc1 (stereo unspecified),-8,0,/,3,4,/,/,/
Nc1ccccc1Nc1ccc([N+](=O)[O-])cc1[N+](=O)[O-],-4,0,/,-24*,-1,/,-17,-19
O=C(C1CC1)N1[C@@H](CO)[C@@H](c2ccccc2)C12CN(Cc1cccc(Cl)c1)C2,-251,0,/,-10,0,/,/,/
Cc1cccc(Oc2ccc(NC(=O)c3ccccc3C(=O)O)cc2)c1,-34,0,9,-23*,-1,2,-17,?
Cc1ccc(S(=O)(=O)Nc2cccc3c2O[C@@H](CN(C)S(=O)(=O)c2ccc(F)cc2)[C@H](C)CN([C@H](C)CO)C3=O)cc1,/,-1,0,2,-1,1,/,/
CC(=O)c1c(C)[nH]c(C(=O)Nc2nc(C)cs2)c1C,-1,1,10,-21*,0,4,-20,-17
C[C@@H]1CCCCO[C@@H](CN(C)C)[C@H](C)CN([C@@H](C)CO)C(=O)c2cc(NC(=O)Nc3cccc4ccccc34)ccc2O1,14,0,11,3,0,0,-5.2,6.2
C[C@H]1CN([C@@H](C)CO)C(=O)c2cc(NC(=O)c3ccncc3)ccc2O[C@@H]1CN(C)S(C)(=O)=O,-17,-1,4,2,0,0,/,/
CCOC(=O)C(C)Sc1nc(N2CCOCC2)c2c(c1C#N)CC(C)(C)OC2 (stereo unspecified),-13,0,0,-29*,0,-4,-11,-10
CCCN(Cc1ccco1)S(=O)(=O)c1ccc(OC)c(OC)c1,-11,1,/,-20*,0,/,-10,-13
CC(OC(=O)CCc1c[nH]c2ccccc12)C(=O)c1ccccc1 (stereo unspecified),-13,0,/,-25*,7,/,/,?
Clc1ccc(C2=NCCN2)cc1,-14,0,/,23,0,/,/,/
Cn1cnc(S(=O)(=O)N[C@@H]2C=C[C@H](CC(=O)NCC3CC3)O[C@@H]2CO)c1,-4,0,-4,-2,0,-2,/,/
Cc1cc(C(=O)Nc2cccc3c2O[C@H](CN(C)S(=O)(=O)c2ccc(Cl)cc2)[C@H](C)CN([C@@H](C)CO)C3=O)n(C)n1,-16,0,1,-24*,1,3,-20,?
CCC(=O)Nc1ccc2c(c1)C(=O)N(C)C[C@@H](OC)[C@H](C)CN(CCC(F)(F)F)[C@@H](C)CO2,6,0,0,-2,0,2,/,/

# Source: PubChem BioAssay (Broad Institute)
